Compounds with a hit are over-represented: about 5.8% of the library has one in this group of screens.
Pf Dd2 growth: P. falciparum Dd2 growth inhibition; SYBR Green, 72 h; stronger effect = lower value; activity change, % at 10 µM; actives 2.3% (n = 94,000); AID 1159554; in the data active = activity change below about -80%; inconclusive = no clear call, values can overlap the other calls
IDH1 R132H inh: blocks human IDH1 R132H reductase activity. AID 624101. actives 0.18% (n = 70,000). inhibition, % at 10 µM. diaphorase/resazurin fluorescence, 60 min. O75874; in the data active = inhibition above about 34%; inconclusive = no clear call, values can overlap the other calls; inactive = below about 11%;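 note: 0% = DMSO and 100% = no enzyme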
Target sequence (O75874 whole entry R132H): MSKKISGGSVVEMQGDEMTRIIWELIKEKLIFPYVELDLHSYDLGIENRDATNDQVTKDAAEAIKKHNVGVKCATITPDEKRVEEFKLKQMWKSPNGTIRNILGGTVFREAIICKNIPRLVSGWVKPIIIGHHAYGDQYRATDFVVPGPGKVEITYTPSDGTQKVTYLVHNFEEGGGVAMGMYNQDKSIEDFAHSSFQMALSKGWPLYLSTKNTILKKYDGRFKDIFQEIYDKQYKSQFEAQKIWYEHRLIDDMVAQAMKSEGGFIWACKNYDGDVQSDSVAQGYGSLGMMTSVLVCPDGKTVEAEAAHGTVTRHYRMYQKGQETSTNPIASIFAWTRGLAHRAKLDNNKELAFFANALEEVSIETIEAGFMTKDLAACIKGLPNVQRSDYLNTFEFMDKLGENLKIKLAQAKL
KDM4C inh: KDM4C (human) demethylase inhibition; Q9H3R0; GST-KDM4C 2-372, H3K9me3 peptide, LANCE TR-FRET; actives 0.15% (n = 96,000); AID 720574; inhibition, % at 12.5 µM;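 active = mean replicate inhibition above about 25%, with at least 55% of replicates also reaching it, limit read from the data, passing the limit was not always enough; inconclusive = only one of those two conditions met; inactive = neither condition met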
Target sequence (Q9H3R0 2-372 limits assumed): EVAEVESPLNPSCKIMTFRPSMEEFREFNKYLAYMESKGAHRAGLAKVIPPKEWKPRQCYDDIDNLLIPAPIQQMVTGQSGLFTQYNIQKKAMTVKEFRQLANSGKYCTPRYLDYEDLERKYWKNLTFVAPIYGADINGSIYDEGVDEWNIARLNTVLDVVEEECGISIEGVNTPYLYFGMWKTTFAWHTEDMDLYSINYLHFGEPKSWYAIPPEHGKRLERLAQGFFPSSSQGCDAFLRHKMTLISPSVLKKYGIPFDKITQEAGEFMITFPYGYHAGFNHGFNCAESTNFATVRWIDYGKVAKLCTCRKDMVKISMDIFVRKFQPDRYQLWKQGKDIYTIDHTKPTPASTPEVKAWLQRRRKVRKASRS
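Test system – GST-tagged GASC-1 (JMJD2C) catalytic fragment, aa 2-372 · Medium – HEPES buffer, pH 7.5, plus ascorbate · Reagent – H3K9me3 peptide with Fe(II)/2OG · Compound – one test concentration per compound · Timing – 30 min reaction, 60 min detection, RT · Technique – TR-FRET with Eu antibody and ULight streptavidin, EDTA stop · Read-out basis – inhibition from TR-FRET ratio decrease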
T cruzi growth-1: inhibitors of T. cruzi proliferation; T. cruzi beta-gal in NIH3T3, GalScreen luminescence, 90 h; inhibition, % at 8.34 µM; actives 5.9% (n = 77,000);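 active = mean inhibition above about 93%, with at least 55% of replicates each passing it, limit read from the data, passing the limit was not always enough; inconclusive = only one of those two conditions holds; inactive = neither condition holds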
T cruzi growth-2: inhibitors of T. cruzi proliferation | actives 72% (n = 5,600) | inhibition, % at 8.35 µM | T. cruzi beta-gal in NIH3T3, GalScreen luminescence, 90 h | shares compounds with T cruzi growth-1;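 active = mean replicate inhibition above about 95% and at least 55% of replicates individually reaching it, limit read from the data; inconclusive = only one of the two criteria is met; inactive = neither criterion is met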
T cruzi growth-3: blocks T. cruzi growth in NIH3T3 host cells; shares compounds with T cruzi growth-1; T. cruzi beta-gal in NIH3T3, GalScreen luminescence, 90 h; inhibition, % at 2.09 µM; actives 21% (n = 5,600); AID 651740;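 active = mean inhibition above about 95%, with at least 55% of replicates also reaching it, limit read from the data; inconclusive = meets just one of the two conditions; inactive = meets neither condition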;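 note: plate controls were neutral control median for no effect and positive control median for full effect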
3T3 cytotox: NIH/3T3 (mouse) viability loss; shares compounds with T cruzi growth-1; NIH/3T3 viability, CellTiter-Glo ATP luminescence, 90 h; cytotoxicity (signal decrease), % at 8.35 µM; actives 14% (n = 5,600); AID 651742;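 active = mean signal decrease across replicates above about 35% based on untreated-well scatter, with enough replicates individually passing, limit read from the data; inconclusive = no rule stated though some were filed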;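 note: 0% = median of neutral control wells and 100% = median of positive control wells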
3T3 cytotox 2: kills mouse NIH/3T3 fibroblasts; inhibition, % at 24.9 µM; shares compounds with T cruzi growth-1; actives 56% (n = 5,600); NIH/3T3 viability, CellTiter-Glo ATP luminescence, 90 h; AID 651744;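 active = mean loss of cell viability signal at or above a set limit, and enough replicates individually reaching it; inconclusive = meets only the mean limit or only the replicate share; inactive = meets neither condition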;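 note: 0% = median of neutral control wells and 100% = median of positive control wells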
The depositor's hits bear a star; u = inconclusive; x = not tested or not shown.

SMILES	Pf Dd2 growth	IDH1 R132H inh	KDM4C inh	T cruzi growth-1	T cruzi growth-2	T cruzi growth-3	3T3 cytotox	3T3 cytotox 2
CSc1cccc(NC(=O)CSc2nnc(-c3ccco3)n2C)c1	x	0.5	x	x	x	x	x	x
C[C@@H]1CCCCO[C@H](CN(C)S(=O)(=O)c2cccs2)[C@@H](C)CN([C@H](C)CO)C(=O)c2cc(NC(=O)Nc3ccc(F)cc3)ccc2O1	-44.6	x	5.2	-18.3	x	x	x	x
N#C[C@@H]1[C@H](c2ccc(C3=CCCC3)cc2)[C@H](CO)N1S(=O)(=O)c1cccc(F)c1	-24.0	x	4.3	36.9	x	x	x	x
C[C@H](CO)N1C[C@H](C)[C@H](CN(C)C(=O)c2ccc3c(c2)OCO3)Oc2cc(-c3ccccc3)ccc2S1(=O)=O	-27.2	0.2	-1.3	x	x	x	x	x
C[C@H]1CN([C@@H](C)CO)S(=O)(=O)c2ccc(C3=CCCC3)cc2O[C@H]1CN(C)Cc1ccccc1	-39.8	0.3	0.6	96.7*	96.0*	92.0	u	107.0*
COCC#Cc1ccc2c(c1)O[C@H](CN(C)Cc1cncnc1)[C@@H](C)CN([C@@H](C)CO)S2(=O)=O	-7.4	-1.8	-2.9	-3.6	x	x	x	x
COc1ccccc1-n1c(CSc2nc3cc(C(=O)N4CCCC4)ccc3s2)nc2ccccc2c1=O	x	0.3	x	x	x	x	x	x
CNC(=O)C[C@@H]1CC[C@@H]2[C@H](COc3ccc(NC(=O)c4ccc5c(c4)OCO5)cc3C(=O)N2C)O1	8.2	x	-0.5	34.3	x	x	x	x
COC(=O)c1ccccc1NC(=O)C(C)NS(=O)(=O)c1cc(Cl)ccc1Cl (stereo not given)	x	0.0	x	x	x	x	x	x
CC(NS(=O)(=O)c1ccccc1)C(=O)Nc1ccc(Cl)c(C(F)(F)F)c1 (stereo not given)	x	0.4	x	x	x	x	x	x
Cc1cc2ncc(-c3ccn(S(=O)(=O)c4ccc(Cl)cc4)c3)nc2cc1C	x	-0.4	x	x	x	x	x	x
CCC(=O)N1CC[C@H]2[C@@H]1c1cc(-c3cccc(OC)c3)ccc1N(C)[C@H]2CO	-1.2	x	0.2	99.1*	101.3*	76.7	11.4	-4.0
C[C@H](CO)N1C[C@H](C)[C@H](CN(C)S(=O)(=O)c2ccc(Cl)cc2)OCCCC[C@H](C)Oc2ccc(N(C)C)cc2C1=O	-57.7	0.4	-0.9	100.2*	109.7*	47.1	2.7	12.4
CO[C@H](CN(C)S(=O)(=O)c1cccc(Cl)c1)[C@H](C)CN([C@H](C)CO)S(=O)(=O)c1cccc(Cl)c1	-34.5	-0.6	-0.7	101.0*	113.3*	71.5	u	60.0*
CCOC(=O)c1c(NC(=O)CN2C(=O)COc3ccc(Cl)cc32)sc2c1CCCC2	x	-0.1	x	x	x	x	x	x
C[C@H](CO)N1C[C@H](C)[C@@H](CN(C)Cc2ccc(-c3ccccc3)cc2)Oc2ccc(NC(=O)Nc3cccc4ccccc34)cc2C1=O	-15.6	x	0.1	101.6*	106.2*	71.8	9.4	27.6
O=C1C(=O)N(Cc2ccco2)C(c2cccc(O)c2)C1C(=O)c1ccco1 (stereo not given)	x	0.2	x	x	x	x	x	x
CNC[C@H]1Oc2cc(C#Cc3ccncc3)ccc2S(=O)(=O)N([C@H](C)CO)C[C@H]1C	17.8	x	2.4	x	x	x	x	x
C[C@@H]1CN([C@@H](C)CO)C(=O)Cc2cc(NC(=O)Nc3ccc(F)cc3)ccc2O[C@H]1CN(C)Cc1ccncc1	7.9	34.4*	0.7	67.9	x	x	x	x
C[C@@H]1CCCCO[C@H](CN(C)C(=O)CCCN(C)C)[C@@H](C)CN([C@H](C)CO)C(=O)c2cc(NC(=O)c3ccccc3)ccc2O1	8.3	3.1	1.9	99.5*	23.2	-38.1	-11.4	9.4
Cc1noc(C)c1S(=O)(=O)Nc1ccc2c(c1)C(=O)N([C@H](C)CO)C[C@H](C)[C@@H](CN(C)Cc1ccc(C(F)(F)F)cc1)OCCCC[C@H](C)O2	-11.6	x	-2.1	99.6*	110.3*	106.7*	5.5	105.3*
CCCNC(=O)N1CC[C@@H]2[C@H]1c1cc(-c3ccccc3)ccc1N(C)[C@H]2CO	-4.2	x	3.7	u	108.1*	103.9*	8.4	11.5
O=C(c1ccncc1)N1CCCCN2[C@H](C1)[C@@H](c1ccc(-c3ccccc3)cc1)[C@@H]2CO	36.2	x	-0.8	9.5	x	x	x	x
C[C@H](CO)N1C[C@H](C)[C@@H](CN(C)Cc2ccc(Oc3ccccc3)cc2)Oc2ncc(-c3ccncc3)cc2C1=O	-72.6	0.2	3.7	108.9*	110.8*	75.2	28.3	105.2*
C[C@@H]1CN([C@@H](C)CO)C(=O)Cc2cc(N(C)C)ccc2O[C@@H]1CN(C)Cc1ccc(C(F)(F)F)cc1	10.1	1.8	0.0	48.6	x	x	x	x
SMILES	Pf Dd2 growth	IDH1 R132H inh	KDM4C inh	T cruzi growth-1	T cruzi growth-2	T cruzi growth-3	3T3 cytotox	3T3 cytotox 2
CCc1cnc(N2[C@H](C#N)[C@@H](c3ccc(-c4cccc(F)c4)cc3)[C@@H]2CO)s1	-21.6	x	-1.7	u	104.4*	52.0	-3.9	100.0*
COC(=O)c1cccc(NC(=O)CN(c2cccc(F)c2)S(C)(=O)=O)c1C	x	0.0	x	x	x	x	x	x
CC(C)NC(=O)Nc1ccc2c(c1)C(=O)N([C@@H](C)CO)C[C@@H](C)[C@H](CN(C)C(=O)NC1CCCCC1)OCCCC[C@@H](C)O2	-51.0	1.9	-1.6	96.8*	38.0	-4.9	9.6	-1.4
O=C(Nc1ccccc1F)N1CCCCN2[C@@H](CO)[C@@H](c3ccc(-c4cccnc4)cc3)[C@@H]2C1	-23.5	x	0.0	77.8	x	x	x	x
COc1cccc(-c2ccc3c(c2)[C@H]2[C@H](CCN2C(=O)CC2CC2)[C@H](CO)N3C)c1	-9.1	x	2.1	9.1	x	x	x	x
O=C(c1cccc(F)c1)N1CC[C@H]2[C@H](CO)Nc3ccc(C#Cc4ccccc4)cc3[C@H]21	-52.9	x	0.3	x	x	x	x	x
C[C@@H]1CCCCO[C@@H](CN(C)C(=O)C2CCCCC2)[C@@H](C)CN([C@@H](C)CO)C(=O)c2cc(NC(=O)Nc3cccc4ccccc34)ccc2O1	-89.2*	x	0.5	109.8*	105.7*	65.1	-9.3	-26.9
COc1ccc(CN(C)C[C@H]2Oc3ccc(NC(=O)Nc4ccc5c(c4)OCO5)cc3CC(=O)N([C@H](C)CO)C[C@H]2C)cc1	31.1	1.9	-0.1	99.2*	110.4*	19.6	1.1	8.0
C[C@@H]1CN([C@H](C)CO)C(=O)c2cc(NS(=O)(=O)c3cccs3)ccc2O[C@@H](C)CCCCO[C@H]1CN(C)S(=O)(=O)c1ccc(Cl)cc1	-70.3	-0.6	-0.5	x	x	x	x	x
C[C@@H]1CN([C@H](C)CO)C(=O)c2cccc(NC(=O)C3CC3)c2O[C@H]1CN(C)Cc1ccc(C(=O)Nc2ccccc2N)cc1	-46.1	x	2.4	101.8*	109.8*	93.3	5.6	29.9*

High-throughput results: PubChem BioAssay, Broad Institute
